From ChEMBL document CHEMBL2413001, “Exploring pyrimidine-substituted curcumin analogues: design, synthesis and effects on EGFR signaling” (Bioorg Med Chem, 2013) come the findings set out here.

Structures are written as SMILES. Activity calls are given as the source filed them. The rule behind the calls is not given here.

What is called IC50 is the midpoint of a concentration-inhibition curve.

For assay [1], the system named is HCT-116. Briefly: Cytotoxicity against human HCT116 cells assessed as growth inhibition after 48 hrs by resazurin assay. The settings on record: for IC50: HCT-116, 48 h. The assay is classed as functional, cell-based. The gist of the method:
(§1)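 HCT116 or HT29 seeded at 2000 cells/well, grown 24 h, then given fresh complete McCoy's 5A (5% FBS, 0.1% DMSO final) containing serial compound concentrations for 48 h. Resazurin was added for 16 h and fluorescence read at ex 544/em 595 nm as a measure of living cells. IC50 was calculated by the Logit approach; values are mean ± SD.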
A general note: Alamar Blue is a resazurin reagent that responds to reducing activity.

Assay [2] relates to HT-29. Briefly: Cytotoxicity against human HT-29 cells assessed as growth inhibition after 48 hrs by resazurin assay. The assay is classed as functional, cell-based. The following applies: for IC50: HT-29, 48 h. In outline:
as §1

The test system of assay [3] is HCT-116. Kind of assay: Induction of apoptosis in human HCT116 cells assessed as increase in Bax expression at 20 uM after 72 hrs by Western blot analysis. It is filed as functional, cell-based. In outline:
(§2)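 HCT116 only, seeded at 8 × 10⁴ cells/ml in 15 cm dishes for 24 h, then treated for 72 h at 20 µM or at 5, 10 and 20 µM. Lysed in Triton lysis buffer (pH 7.5) with inhibitors, sonicated, and protein assayed by BCA. Western blots were developed by ECL. Band intensities were normalized to β-actin, as means of three independent experiments; the Bax/Bcl-2 ratio was expressed relative to untreated control.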

The subject of assay [4] is HT-29. Briefly: Inhibition of EGFR protein expression in human HT-29 cells at 20 uM after 72 hrs by Western blot analysis. It is filed as functional, cell-based. The gist of the method:
(§3)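 HCT116 or HT29 seeded at 8 × 10⁴ cells/ml in 15 cm dishes for 24 h, then treated for 72 h at 20 µM or at 5, 10 and 20 µM. Whole-cell lysates were made in Tris-HCl/NaCl/Triton buffer with phosphatase and protease inhibitors (pH 7.5), sonicated and cleared at 10,000g; protein was measured by BCA. Blots were blocked in 5% milk/TBST and developed by ECL. P-EGFR(Tyr1068) and total EGFR bands were normalized to β-tubulin, as means of three experiments.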
For orientation: Immunoblotting shows a protein as a band on a membrane.

For assay [5], the system named is HCT-116. Kind of assay: Induction of apoptosis in human HCT116 cells assessed as PARP cleavage at 20 uM after 72 hrs by Western blot analysis. It is filed as functional, cell-based. In outline:
as §2

Assay [6] deals with Epidermal growth factor receptor (Homo sapiens) (UniProt P00533). Briefly: Inhibition of EGFR signaling in human HCT116 cells assessed as inhibition of cyclin E1 expression at 20 uM after 24 hrs by Western blot analysis. The assay is classed as cell-based. The settings on record: HCT-116.
Chain of Epidermal growth factor receptor (Homo sapiens) (P00533 whole entry): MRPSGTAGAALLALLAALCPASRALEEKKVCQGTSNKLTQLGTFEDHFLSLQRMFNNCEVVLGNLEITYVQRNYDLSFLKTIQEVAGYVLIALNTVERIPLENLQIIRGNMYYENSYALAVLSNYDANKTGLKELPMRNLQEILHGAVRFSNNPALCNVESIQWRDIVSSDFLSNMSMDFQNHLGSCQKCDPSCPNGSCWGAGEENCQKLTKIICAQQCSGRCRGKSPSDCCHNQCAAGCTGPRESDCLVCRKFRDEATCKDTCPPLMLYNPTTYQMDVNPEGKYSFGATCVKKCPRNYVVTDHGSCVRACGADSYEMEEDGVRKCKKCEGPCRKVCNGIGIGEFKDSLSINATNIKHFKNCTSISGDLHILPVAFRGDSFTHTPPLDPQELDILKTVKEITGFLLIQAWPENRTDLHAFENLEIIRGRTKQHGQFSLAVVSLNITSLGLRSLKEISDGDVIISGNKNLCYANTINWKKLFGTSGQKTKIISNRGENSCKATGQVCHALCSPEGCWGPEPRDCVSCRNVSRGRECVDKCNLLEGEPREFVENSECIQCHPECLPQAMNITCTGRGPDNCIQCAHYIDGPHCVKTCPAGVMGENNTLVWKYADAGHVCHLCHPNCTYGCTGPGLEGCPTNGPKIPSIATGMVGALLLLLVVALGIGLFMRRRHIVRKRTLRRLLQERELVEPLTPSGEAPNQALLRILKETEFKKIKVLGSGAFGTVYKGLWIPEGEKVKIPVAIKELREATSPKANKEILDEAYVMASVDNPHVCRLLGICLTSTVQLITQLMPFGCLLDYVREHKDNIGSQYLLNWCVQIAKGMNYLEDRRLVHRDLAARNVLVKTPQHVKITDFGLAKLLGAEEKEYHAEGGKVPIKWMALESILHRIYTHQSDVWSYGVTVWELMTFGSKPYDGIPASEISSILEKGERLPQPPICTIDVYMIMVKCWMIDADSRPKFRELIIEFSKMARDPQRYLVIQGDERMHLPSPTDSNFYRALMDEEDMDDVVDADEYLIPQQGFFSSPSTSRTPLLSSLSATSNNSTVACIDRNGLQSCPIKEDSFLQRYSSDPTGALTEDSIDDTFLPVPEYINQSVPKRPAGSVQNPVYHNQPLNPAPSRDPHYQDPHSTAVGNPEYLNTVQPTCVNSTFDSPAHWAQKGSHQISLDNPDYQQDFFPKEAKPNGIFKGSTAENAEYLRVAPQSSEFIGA
Assay [7] deals with HCT-116. Kind of assay: Cell cycle arrest in human HCT116 cells assessed as increase in G2/M population at 20 uM after 24 hrs by flow cytometry relative to control. The assay is classed as functional. In outline: (§4)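 HCT116 or HT29 cells seeded at 4 × 10⁴ cells/ml in 6-well plates and left 24 h to attach, then exposed for 24 h in complete McCoy's 5A (5% FBS) with 0.1% DMSO final, at 5, 10 or 20 µM. Floating and trypsinized cells were pooled, PBS-washed, fixed overnight in 70% ethanol at 4 °C and stained with PI/RNase for 15 min at room temperature. Flow DNA content gave G0/G1, S and G2/M fractions as fold of control, from three independent assays.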
(A flow cytometer gives signals particle by particle.)

In assay [8] the target is Epidermal growth factor receptor (Homo sapiens) (UniProt P00533). Briefly: Inhibition of EGFR phosphorylation at Tyr1068 residue in human HT-29 cells at 20 uM after 72 hrs by Western blot analysis. The assay is classed as cell-based. In outline:
as §3

Assay [9] shares this target. Kind of assay: Inhibition of EGFR signaling in human HCT116 cells assessed as effect on CDK4 expression at 20 uM after 24 hrs by Western blot analysis. It is filed as cell-based. The settings on record: HCT-116.
Assay [10] deals with HCT-116. Briefly: Induction of apoptosis in human HCT116 cells assessed as effect on HSP-70 expression at 20 uM after 72 hrs by Western blot analysis. The assay is classed as functional, cell-based. In outline: as §2
Assay [11] addresses Epidermal growth factor receptor (Homo sapiens) (UniProt P00533). Kind of assay: Inhibition of EGFR signaling in human HCT116 cells assessed as effect on CDK2 expression at 20 uM after 24 hrs by Western blot analysis. The assay is classed as cell-based. The settings on record: HCT-116.
Assay [12] shares this target. Briefly: Inhibition of EGFR signaling in human HCT116 cells assessed as inhibition of cyclin D1 expression at 20 uM after 24 hrs by Western blot analysis. The assay is classed as cell-based. The settings on record: HCT-116.
Assay [13] concerns HCT-116. Kind of assay: Inhibition of EGFR protein expression in human HCT116 cells at 20 uM after 72 hrs by Western blot analysis. It is filed as functional, cell-based. In outline: as §3
In assay [14] the test system is HCT-116. Kind of assay: Induction of apoptosis in human HCT116 cells assessed as ratio of Bax to Bcl-2 expression at 20 uM after 72 hrs by Western blot analysis relative to control. The assay is classed as functional. The gist of the method:
as §2

Assay [15] addresses Epidermal growth factor receptor (Homo sapiens) (UniProt P00533). Briefly: Inhibition of EGFR signaling in human HCT116 cells assessed as inhibition of Rb expression at 20 uM after 24 hrs by Western blot analysis. The assay is classed as cell-based. The following applies: HCT-116.
Assay [16] concerns HCT-116. Kind of assay: Induction of apoptosis in human HCT116 cells assessed as caspase-3 activation at 20 uM after 72 hrs by Western blot analysis. The assay is classed as functional, cell-based. The gist of the method: as §2
Assay [17] deals with Epidermal growth factor receptor (Homo sapiens) (UniProt P00533). Kind of assay: Inhibition of EGFR signaling in human HCT116 cells assessed as induction of p21 WAF-1/CIP-1 expression at 20 uM after 24 hrs by Western blot analysis relative to control. The assay is classed as cell-based. The following applies: HCT-116.
For assay [18], the system named is HT-29. Kind of assay: Cell cycle arrest in human HT-29 cells assessed as increase in G2/M population at 20 uM after 24 hrs by flow cytometry relative to control. The assay is classed as functional. In outline:
as §4

Assay [19] deals with Epidermal growth factor receptor (Homo sapiens) (UniProt P00533). Kind of assay: Inhibition of EGFR phosphorylation at Tyr1068 residue in human HCT116 cells at 20 uM after 72 hrs by Western blot analysis. It is filed as cell-based. The settings on record: HCT-116. In outline: as §3
Assay [20] has as its system HCT-116. Kind of assay: Induction of apoptosis in human HCT116 cells assessed as reduction in Bcl-2 expression at 20 uM after 72 hrs by Western blot analysis. The assay is classed as functional, cell-based. In outline: as §2
Assay [21] relates to HCT-116. Briefly: Induction of apoptosis in human HCT116 cells assessed as effect on HSP-90 expression at 20 uM after 72 hrs by Western blot analysis. It is filed as functional, cell-based. In outline:
as §2

Regarding `CCCNc1nc(/C=C/c2cc(OC)c(OC)c(OC)c2)cc(/C=C/c2cc(OC)c(OC)c(OC)c2)n1`, in the assay on HCT-116 [1], the “growth inhibition (GI)” value is “Dose-dependent effect” and the IC50 was 21.9 µM. The IC50 in the assay with HT-29 [2] was over 100 µM.
Consider `CCNc1nc(/C=C/c2ccc(OC)c(OC)c2)cc(/C=C/c2ccc(OC)c(OC)c2)n1`, for which the result with HCT-116 [3] and with HCT-116 [20] was Active. Besides, the inhibition result (in the assay with HT-29 [4]; in [6]; in [8]; in assay [9]; in assay [11]; in assay [12]) was “inactive” throughout. The inhibition entry (in the assay on HCT-116 [13]; in assay [15]; in assay [19]) was “inactive” in each case. Besides, the “growth inhibition (GI)” value in the assay with HCT-116 [1] and in the assay with HT-29 [2] was “Dose-dependent effect” throughout. Moreover, the IC50 in the assay with HCT-116 [1] amounted to 46.4 µM; with HT-29 [2], 38.5 µM. The result in the assay on HCT-116 [5], with HCT-116 [10], in the assay with HCT-116 [16] and with HCT-116 [21] was inactive. Further, the “fold change (FC)” value was determined as 1.03 in the assay with HCT-116 [7], 20 in [17] and 1.1 in the assay on HT-29 [18]. Moreover, in the assay on HCT-116 [14], the Ratio came out at 1.57.
On to `CCCNc1nc(/C=C/c2ccc(OC)c(OC)c2)cc(/C=C/c2ccc(OC)c(OC)c2)n1`, for which the “growth inhibition (GI)” value with HCT-116 [1] and in the assay with HT-29 [2] was “Dose-dependent effect” throughout. In addition, the figures for the IC50 in the assay with HCT-116 [1] and with HT-29 [2] were 28 µM and over 100 µM, respectively.
